Test results taken from ChEMBL document CHEMBL4325889, “Natural products hybrids: 3,5,4'-Trimethoxystilbene-5,6,7-trimethoxyflavone chimeric analogs as potential cytotoxic agents against diverse human cancer cells” (Eur J Med Chem, 2019).
The source made the active and inactive calls. The calls are words filed in the database; no cut-off is given here.

Experiments:
HeLa [1] = assay: Induction of apoptosis in human HeLa cells assessed as late apoptotic cells after 24 hrs by Annexin V-FITC/propidium iodide staining based flow cytometry (reference value: 3.6%); type: functional
Outline: (§1)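 HeLa human cervical cancer cells treated with increasing concentrations or for increasing incubation times. Cells stained with annexin V-FITC and propidium iodide and analysed by FACS. Gating: early apoptotic = annexin+/PI−, late apoptotic = annexin+/PI+.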

HeLa [2] = assay: Induction of apoptosis in human HeLa cells assessed as necrotic cells at 2.5 uM by Annexin V-FITC/propidium iodide staining based flow cytometry (reference value: 2.2%); type: functional; outline: as §1
HeLa [3] = assay: Induction of apoptosis in human HeLa cells assessed as live cells after 12 hrs by Annexin V-FITC/propidium iodide staining based flow cytometry (reference value: 92.9%); type: functional; outline: as §1
HeLa [4] = assay: Induction of apoptosis in human HeLa cells assessed as late apoptotic cells at 10 uM by Annexin V-FITC/propidium iodide staining based flow cytometry (reference value: 6.9%); type: functional; outline: as §1
HeLa [5] = assay: Induction of apoptosis in human HeLa cells assessed as live cells after 48 hrs by Annexin V-FITC/propidium iodide staining based flow cytometry (reference value: 92.9%); type: functional; outline: as §1
HeLa [6] = assay: Induction of apoptosis in human HeLa cells assessed as live cells at 5 uM by Annexin V-FITC/propidium iodide staining based flow cytometry (reference value: 85.2%); type: functional; outline: as §1
HeLa [7] = assay: Induction of apoptosis in human HeLa cells assessed as early apoptotic cells after 12 hrs by Annexin V-FITC/propidium iodide staining based flow cytometry (reference value: 2.6%); type: functional; outline: as §1
HeLa [8] = assay: Induction of apoptosis in human HeLa cells assessed as necrotic cells at 5 uM by Annexin V-FITC/propidium iodide staining based flow cytometry (reference value: 2.2%); type: functional; outline: as §1
HeLa [9] = assay: Induction of apoptosis in human HeLa cells assessed as necrotic cells after 12 hrs by Annexin V-FITC/propidium iodide staining based flow cytometry (reference value: 0.9%); type: functional; outline: as §1
HeLa [10] = assay: Induction of apoptosis in human HeLa cells assessed as necrotic cells after 48 hrs by Annexin V-FITC/propidium iodide staining based flow cytometry (reference value: 0.9%); type: functional; outline: as §1
HeLa [11] = assay: Induction of apoptosis in human HeLa cells assessed as late apoptotic cells at 5 uM by Annexin V-FITC/propidium iodide staining based flow cytometry (reference value: 6.9%); type: functional; outline: as §1
HeLa [12] = assay: Cell cycle arrest in human HeLa cells assessed as accumulation at sub-G1 phase after 48 hrs by propidium iodide staining based flow cytometry (reference value: 4.43%); type: functional
HeLa [13] = assay: Induction of apoptosis in human HeLa cells assessed as late apoptotic cells at 2.5 uM by Annexin V-FITC/propidium iodide staining based flow cytometry (reference value: 6.9%); type: functional; outline: as §1
HeLa [14] = assay: Induction of morphological changes in human HeLa cells assessed as nuclear fragmentation at 10 uM after 48 hrs by DAPI staining based fluorescence microscopic method; type: functional, cell-based
Outline: (§2)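 HeLa cells exposed to 10 µM for 48 h, then stained with DAPI. Nuclear shape, size and density (bright condensed, fragmented chromatin, apoptotic bodies) examined by fluorescence microscopy under 358 nm excitation, against untreated control cells.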

HeLa [15] = assay: Induction of morphological changes in human HeLa cells assessed as chromatin condensation at 10 uM after 48 hrs by DAPI staining based fluorescence microscopic method; type: functional, cell-based; outline: as §2
HeLa [16] = assay: Induction of morphological changes in human HeLa cells assessed as apoptotic body formation at 10 uM after 48 hrs by DAPI staining based fluorescence microscopic method; type: functional, cell-based; outline: as §2
HeLa [17] = assay: Induction of apoptosis in human HeLa cells assessed as early apoptotic cells at 5 uM by Annexin V-FITC/propidium iodide staining based flow cytometry (reference value: 5.7%); type: functional; outline: as §1
HeLa [18] = assay: Induction of apoptosis in human HeLa cells assessed as necrotic cells at 10 uM by Annexin V-FITC/propidium iodide staining based flow cytometry (reference value: 2.2%); type: functional; outline: as §1

In the case of `COc1cc(NC(=O)c2cccc(-c3cc(=O)c4c(OC)c(OC)c(OC)cc4o3)c2)cc(OC)c1OC`, the Activity (HeLa [1]) is reported as 4.4%, the Activity (HeLa [2]) is reported as 2.4% and the Activity (HeLa [3]) is reported as 89.3%. For the same compound, the Activity (HeLa [4]) was 21.2%, the Activity (HeLa [5]) was 33.2% and the Activity (HeLa [6]) was 59.4%. It also gave an Activity (HeLa [7]) of 4.2%, an Activity (HeLa [8]) of 5.7% and an Activity (HeLa [9]) of 1%. The Activity (HeLa [10]) was 3.7%, the Activity (HeLa [11]) was 13.8% and the Activity (HeLa [12]) was 26.61%. For the same compound, the Activity (HeLa [13]) was 6.8%, the Activity (HeLa [14]) was “Active” and the Activity (HeLa [15]) was “Active”. The Activity (HeLa [16]) was “Active”, the Activity (HeLa [17]) was 21.1% and the Activity (HeLa [18]) was 12.6%.
